Data taken from ChEMBL document CHEMBL1773055, “A chemotype that inhibits three unrelated pathogenic targets: the botulinum neurotoxin serotype A light chain, P. falciparum malaria, and the Ebola filovirus” (J Med Chem, 2011).
Calls of active or inactive are those of the source. The rule behind the calls is not given here.

Legend:
Plasmodium falciparum [1] = assay: Resistance index, ratio of IC50 for Plasmodium falciparum W2 to IC50 for Plasmodium falciparum D6; type: functional
Method in brief: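 P. falciparum clones D6 (CQ/MFQ-susceptible, Sierra I/UNC), W2 (CQ-resistant, MFQ-susceptible, Indochina I) and TM91C235 (CQ- and MFQ-resistant, South-East Asian) were tested in a modified Desjardins in vitro susceptibility screen, giving IC50 and IC90. Resistance index is IC50 of the resistant strain divided by IC50 against D6 (W2/D6, C235/D6).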

[2] = biological target: Botulinum neurotoxin type A (Clostridium botulinum) (UniProt P0DPI0); assay: (§1) Inhibition of clostridium botulinum Botulinum neurotoxin type A light chain at 20 uM
Method in brief: (§2)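 Recombinant BoNT/A LC and peptide substrate were incubated in 40 mM HEPES–0.05% Tween pH 7.3 with 0.5 mg/ml BSA and 50 μM excess ZnCl2 at 37°C, with compound at 20 μM. Reactions were quenched with TFA, and substrate hydrolysis was quantified by reverse-phase HPLC peak areas. Percent inhibition was measured in duplicate.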

Plasmodium falciparum [3] = assay: Antimalarial activity against Plasmodium falciparum C235; type: functional, organism-based
Plasmodium falciparum [4] = assay: Antimalarial activity against Plasmodium falciparum D6; type: functional, organism-based
Plasmodium falciparum [5] = assay: Resistance index, ratio of IC50 for Plasmodium falciparum C235 to IC50 for Plasmodium falciparum D6; type: functional
Plasmodium falciparum [6] = assay: Antimalarial activity against Plasmodium falciparum W2; type: functional, organism-based
Liver microsomes = assay: Half life in human liver microsomes; type: ADME, Microsome
Method in brief: (§3)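 Compound at 10 μM was incubated with mouse or human liver microsomes (1 mg/mL protein) in 0.1 M sodium phosphate pH 7.4 with an NADPH-regenerating system at 37°C, started by G6PD. Samples were quenched with cold acetonitrile at 0, 10, 30 and 60 min and analysed by LC-MS/MS. Half-life = 0.693/k.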

[7] = Inhibition of beta-hematin formation assessed as drug-hematin ratio for 50% inhibition by BHIA assay; type: functional
Ebolavirus [8] = assay: Antiviral activity against Zaire ebolavirus expressing enhanced GFP in Vero 76 cells after 48 hrs by standard Plaque assay; type: functional, cell-based; conditions: Orthoebolavirus
[9] = Selectivity index, ratio of IC90 for […] cells to IC90 for Plasmodium falciparum C235; type: toxicity, cell-based
RAW264.7 = assay: Cytotoxicity against rat RAW264.7 cells by MTT assay; type: cell-based; conditions: for IC50: Mus musculus, RAW264.7; for IC90: […]
Method in brief: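 RAW 264.7 cells were seeded at 2.5×10^4 per well about 12 h before dosing. They were exposed to 0.29–48 μg/ml compound for 48 h at 37°C, 5% CO2. Viability was read by MTT reduction, with a DMSO control. Runs were in duplicate, and IC50 came from sigmoidal variable-slope dose-response fits.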

[10] = Selectivity index, ratio of IC90 for […] cells to IC90 for Plasmodium falciparum D6; type: toxicity, cell-based
Ebolavirus [11] = assay: Antiviral activity against Zaire ebolavirus expressing enhanced GFP in Vero 76 cells at 20 uM after 48 hrs by standard Plaque assay; type: functional; conditions: Orthoebolavirus
[12] = Cytotoxicity against human NCI60 cells; type: functional
[13] = Selectivity index, ratio of IC50 for […] cells to IC50 for Plasmodium falciparum W2; type: toxicity, cell-based; conditions: read-out: Ratio IC50
[14] = Selectivity index, ratio of IC50 for […] cells to IC50 for Plasmodium falciparum C235; type: toxicity, cell-based; conditions: read-out: Ratio IC50
[15] = Selectivity index, ratio of IC90 for […] cells to IC90 for Plasmodium falciparum W2; type: toxicity, cell-based
[16] = Inhibition of beta-hematin formation; type: functional
Liver = assay: Half life in mouse liver microsomes; type: ADME, Microsome; method in brief: as §3
[17] = Selectivity index, ratio of IC50 for […] cells to IC50 for Plasmodium falciparum D6; type: toxicity, cell-based; conditions: read-out: Ratio IC50
Vero = assay: Cytotoxicity against african green monkey Vero 76 cells at 20 uM; type: cell-based; conditions: chlorocebus sabaeus
Plasmodium berghei = assay: Antiplasmodial activity against Plasmodium berghei str. ANKA infected in ICR mouse assessed as protection against infection; type: functional, organism-based
Method in brief: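 ICR mice were dosed orally once daily on days -1, 0 (1–3 h before inoculation) and +1, with compound in 0.5% hydroxyethylcellulose/0.1% Tween 80. On day 0 they received 1.0×10^5 P. berghei ANKA sporozoites IV, taken from Anopheles dirus salivary glands. Giemsa thick/thin tail smears were read on days 4–31. Protection meant no parasitemia within 10 days and negative smears through day 31.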

Mus musculus = assay: Toxicity against ICR mouse at 160 mg/kg, po for 3 consecutive days measured; type: organism-based; design: dose 160 mg/kg, route oral; conditions: in vivo
Method in brief: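 P. berghei (P-line)-infected outbred ICR mice were given compound orally in 0.5% hydroxyethylcellulose/0.1% Tween 80 daily for 3 days. Toxicity was judged from overt physical or behavioural changes, checked twice daily, plus gross necropsy of all mice.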

[18] = biological target: Botulinum neurotoxin type A (Clostridium botulinum, UniProt P0DPI0); assay: as §1; method in brief: as §2
Sequence of Botulinum neurotoxin type A (P0DPI0 2-448 limits assumed): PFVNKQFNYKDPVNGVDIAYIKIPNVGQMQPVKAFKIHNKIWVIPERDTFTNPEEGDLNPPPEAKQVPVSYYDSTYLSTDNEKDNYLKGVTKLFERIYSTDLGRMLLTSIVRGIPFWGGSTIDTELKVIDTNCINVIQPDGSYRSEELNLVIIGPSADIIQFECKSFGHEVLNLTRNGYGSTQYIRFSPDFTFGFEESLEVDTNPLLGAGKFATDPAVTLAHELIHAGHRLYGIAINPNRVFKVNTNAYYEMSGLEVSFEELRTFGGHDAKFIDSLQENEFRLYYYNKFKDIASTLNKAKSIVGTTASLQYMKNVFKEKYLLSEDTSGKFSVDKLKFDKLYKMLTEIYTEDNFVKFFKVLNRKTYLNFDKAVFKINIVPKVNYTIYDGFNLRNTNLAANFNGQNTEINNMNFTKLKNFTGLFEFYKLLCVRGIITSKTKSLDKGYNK

Sequence of Botulinum neurotoxin type A (Clostridium botulinum) (P0DPI0 2-448 limits assumed): as above

Structure (SMILES) | Ratio IC50 (Plasmodium falciparum [1]) | inhibition [2] | IC50 (Plasmodium falciparum [3]) | IC90 (Plasmodium falciparum [3]) | IC50 (Plasmodium falciparum [4]) | IC90 (Plasmodium falciparum [4]) | Ratio IC50 (Plasmodium falciparum [5]) | IC50 (Plasmodium falciparum [6]) | IC90 (Plasmodium falciparum [6]) | further results
CCN(CC)CCCNc1cc(C)nc2c1ccc1c2ccc2c(NCCCN(CC)CC)cc(C)nc21.Cl | 0.29 | 64.7% | 66.5 nM | 286 nM | 30 nM | 49.5 nM | 2.22 | 8.65 nM | 46.7 nM | –
Cc1cc(NCCN(C)C)c2ccc3c(ccc4c(NCCN(C)C)cc(C)nc43)c2n1.Cl | 0.59 | 57% | 15.3 nM | 26 nM | – | 20.8 nM | 0.98 | 9.19 nM | 31.2 nM | –
Cc1cc(NCCCCN)c2ccc3c(ccc4c(NCCCCN)cc(C)nc43)c2n1 | – | 72.2% | – | – | – | – | – | – | – | –
Cc1cc(NCCCN2CCOCC2)c2ccc3c(ccc4c(NCCCN5CCOCC5)cc(C)nc43)c2n1.Cl | 0.38 | 55.6% | 8.05 nM | 17.4 nM | 5.23 nM | 8.47 nM | 1.54 | 2 nM | 6.38 nM | t1/2 (Liver microsomes): 0.667 h; IC50 [7]: 0.52 equiv; IC50 (Ebolavirus [8]): 2500 nM; selectivity ratio [9]: 635; IC50 (RAW264.7): 7480 nM; IC90 (RAW264.7): 11000 nM; selectivity ratio [10]: 1300; inhibition at 20 µM (Ebolavirus [11]): 96%; inhibition (INH) [12]: 92%; selectivity ratio [13]: 3740; selectivity ratio [14]: 929; selectivity ratio [15]: 1730; inhibition [16]: Dose-dependent effect; t1/2 (Liver): > 1 h; selectivity ratio [17]: 1430; Activity (Vero): < 20%
Cc1cc(NCCCN)c2ccc3c(ccc4c(NCCCN)cc(C)nc43)c2n1.Cl | 2.4 | 70% | 2030 nM | 3050 nM | 708 nM | 1010 nM | 2.87 | 1700 nM | 3260 nM | –
Cc1cc(NCCCN2CCCCC2)c2ccc3c(ccc4c(NCCCN5CCCCC5)cc(C)nc43)c2n1.Cl | 0.75 | 66.1% | 24.8 nM | 41.2 nM | 9.26 nM | 17.4 nM | 2.68 | 6.98 nM | 22.5 nM | IC50 (Ebolavirus [8]): 5000 nM; inhibition at 20 µM (Ebolavirus [11]): 100%; Activity (Vero): < 20%
CCN(CC)CCNc1cc(C)nc2c1ccc1c2ccc2c(NCCN(CC)CC)cc(C)nc21.Cl | 0.57 | 55.4% | 3.32 nM | 3.79 nM | 6.01 nM | 9.01 nM | 0.55 | – | 10.1 nM | t1/2 (Liver microsomes): > 1 h; IC50 (Ebolavirus [8]): 5000 nM; selectivity ratio [9]: 2830; IC50 (RAW264.7): 9350 nM; IC90 (RAW264.7): 10700 nM; selectivity ratio [10]: 1190; inhibition at 20 µM (Ebolavirus [11]): 97%; Activity (Plasmodium berghei): inactive; selectivity ratio [13]: 2690; selectivity ratio [14]: 282; selectivity ratio [15]: 1060; t1/2 (Liver): > 1 h; selectivity ratio [17]: 1560; Activity (Vero): < 20%; Activity (Mus musculus): Non-toxic
Cc1cc(NCCCN(C)C)c2ccc3c(ccc4c(NCCCN(C)C)cc(C)nc43)c2n1.Cl | 3.41 | 68.9% | 54.8 nM | 699 nM | 103 nM | 210 nM | 0.53 | 353 nM | 709 nM | –
Cc1cc(NCCCN2CCCC2)c2ccc3c(ccc4c(NCCCN5CCCC5)cc(C)nc43)c2n1.Cl | 0.52 | 73.5% | 34.3 nM | 95.2 nM | 14.8 nM | 39.4 nM | 2.31 | 7.75 nM | 25.4 nM | –
Cc1cc(NCCN)c2ccc3c(ccc4c(NCCN)cc(C)nc43)c2n1.Cl | 3.22 | 62.7% | 1020 nM | 1760 nM | 270 nM | 355 nM | 3.78 | 871 nM | 1790 nM | Ki [18]: 8700 nM
Cc1cc(NCCN2CCOCC2)c2ccc3c(ccc4c(NCCN5CCOCC5)cc(C)nc43)c2n1.Cl | 1.03 | 39% | 9.84 nM | 16.5 nM | 5.93 nM | 12.6 nM | 1.66 | 6.12 nM | 11.5 nM | t1/2 (Liver microsomes): > 1 h; IC50 [7]: 0.473 equiv; selectivity ratio [9]: 1820; IC50 (RAW264.7): 10200 nM; IC90 (RAW264.7): 29900 nM; selectivity ratio [10]: 2370; inhibition at 20 µM (Ebolavirus [11]): 53%; inhibition (INH) [12]: 91%; selectivity ratio [13]: 1660; selectivity ratio [14]: 1030; selectivity ratio [15]: 2600; inhibition [16]: Dose-dependent effect; t1/2 (Liver): > 1 h; selectivity ratio [17]: 1720
CCN(CC)CCCC(C)Nc1ccnc2cc(Cl)ccc12 (configuration not stated) [CHLOROQUINE] | – | – | – | 373 nM | – | 16.1 nM | – | – | 698 nM | –
Cc1cc(NCCN2CCCCC2)c2ccc3c(ccc4c(NCCN5CCCCC5)cc(C)nc43)c2n1.Cl | 0.62 | 63.4% | 10.6 nM | 14.9 nM | 8.79 nM | 13.2 nM | 1.2 | 5.5 nM | 15.4 nM | –
Cc1cc(NCCN2CCCC2)c2ccc3c(ccc4c(NCCN5CCCC5)cc(C)nc43)c2n1.Cl | 0.48 | 60.3% | 25.9 nM | 40.3 nM | 16.8 nM | 32.3 nM | 1.54 | 8.11 nM | 28 nM | IC50 [7]: 0.401 equiv; inhibition [16]: Dose-dependent effect
C[C@@H]1CC[C@H]2[C@@H](C)C(=O)O[C@@H]3O[C@@]4(C)CC[C@@H]1[C@]32OO4 [ARTEMISININ] | – | – | 13 nM | 17.4 nM | 9 nM | 12.8 nM | – | 6.7 nM | 11.5 nM | –
